In the library only some 9.6% were active in any assay of this set; here they are far more common.
Ba/F3 V617F tox: loss of viability in JAK2V617F-driven Ba/F3 cells; Ba/F3 EpoR-JAK2V617F viability, ATP luminescence; inhibition, % at 5.6 µM; actives 1.1% (n = 220,000);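 active = inhibition above the campaign mean plus 3 SD over all tested compounds, cut at about 24% in these data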;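 note: cytokine-independent growth of Ba/F3 cells driven by EpoR plus mutant JAK2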
APP 5UTR inh: APP translation inhibition. SH-SY5Y APP 5'UTR-luciferase reporter, luminescence. inhibition, % at 2 µM. actives 0.82% (n = 190,000). AID 1285;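 active = inhibition above a set limit, derived from the sample mean plus 3 SD, cut at about 45% in these data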
L major viab: inhibitors of Leishmania major promastigote growth; Leishmania major promastigotes, resazurin fluorescence viability; inhibition, % at 10 µM; actives 9% (n = 200,000); AID 1063; in the data active = inhibition above about 50%;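 note: promastigotes grown with compound for 44 hours at 28 °C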
bCat nuc transl: modulators of beta-catenin nuclear translocation. HeLa beta-catenin nuclear translocation, immunofluorescence imaging. nuclear translocation activity, % at 5 µM. actives 0.3% (n = 190,000);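 active = nuclear translocation activity above 50% at 5 µM, with a well cell count of 50 or more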;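 note: per-cell ratio of nuclear to cytoplasmic median beta-catenin stain intensity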
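Test system: human HeLa cells, native beta-catenin. Compound dosing: 5 µM primary single dose, 0.1% DMSO, 0.02–20 µM confirmation series. Incubation: compound exposure 24 h at 37°C. Detection: beta-catenin immunostaining with DAPI counterstain, 20x imaging, 6 fields/well. Read-out basis: Nuclear/cytoplasmic beta-catenin signal ratio, % activation.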
BaF3 parental: reduces parental Ba/F3 cell viability, JAK2V617F counter-screen. CellTiter-Glo ATP luminescence. inhibition, % at 5.6 µM. actives 1.1% (n = 220,000). AID 1486;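 active = inhibition above a per-campaign cutoff, the mean inhibition of all tested compounds plus 3 SD, cut at about 27% in these data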
MT stabilize HCS: microtubule stabilization, imaging screen | HeLa tubulin immunostaining HCS, 24 h; share of cells brighter than vehicle mean+2SD | % tubulin-high responders, % at 10 µM | actives 0.83% (n = 200,000) | AID 2205;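 active = plate Z-score above 3 for both tubulin-high and condensed-nucleus cell shares, with cell loss under 80%, at 10 µM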;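 note: anti alpha tubulin signal scored within the nucleus-defined area of each cell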
Of the large screens only hits and unclear results are named; the others gave an inactive call.

CC(OC(=O)Cc1n[nH]c(=O)c2ccccc12)C(=O)Nc1cccc([N+](=O)[O-])c1 (centres undefined)	none
CC1=NN(c2cccc(C(=O)O)c2)C(=O)/C1=C\C=C/c1ccccc1	L major viab 100
CCOCCCNCc1ccc(Cl)cc1	L major viab 69
COc1ccc(S(=O)(=O)Nc2ccccc2C(=O)OC2CCCN(C)C2)cc1OC (centres undefined)	L major viab 100
Cn1cc(C(=O)c2ccc(Cl)cc2Cl)cc1C(=O)N/N=C(\N)COc1cccc(C(F)(F)F)c1	none
Cc1cc(C)c(S(=O)(=O)NCCC2CCCN2C)c(C)c1 (centres undefined)	L major viab 97
COc1ccc(OCCC(=O)OCC(=O)NCc2ccccc2)cc1	none
Cc1nnc2n1CCCCC2	none (no result: APP 5UTR inh, L major viab, MT stabilize HCS)
COc1ccc2nc(SCCC(=O)O)cc(C)c2c1	none (no result: APP 5UTR inh, L major viab, MT stabilize HCS)
C=C1C(=O)O[C@@H]2[C@H]1[C@@H](OC(=O)/C(C)=C/C)C/C(C)=C\C(=O)/C=C(\C)[C@@H]2O	none (no result: Ba/F3 V617F tox, APP 5UTR inh, L major viab, BaF3 parental, MT stabilize HCS)
O=C(O)CCC(=O)c1ccc2c(c1)OCCO2	none (no result: APP 5UTR inh, bCat nuc transl)
C1CCCCCC(NCCN2CCNCC2)CCCCC1	Ba/F3 V617F tox 80, BaF3 parental 42 (no result: APP 5UTR inh, L major viab, MT stabilize HCS)
COC(=O)c1ccc(Cn2nc(C)cc2C)cc1	none
OCCNCc1ccc(-c2ccccc2)cc1	L major viab 63
O=c1c2ccccc2nc(SCc2ccc([N+](=O)[O-])cc2)n1CCCO	none
CCOC(=O)COc1c(Cl)cc(C2NC(=S)NC(c3ccccc3)=C2C(C)=O)cc1OCC (centres undefined)	none
Nc1[nH]ncc1-c1ccc(F)cc1	none
CN(C)c1ccc(/C=N/NC(=O)CCc2nc3ccccc3[nH]2)cc1	none (no result: APP 5UTR inh, L major viab, MT stabilize HCS)
CC(=O)N1CCc2ccc(S(=O)(=O)N3CCc4ccccc43)cc21	none
CC(C)n1cc(-c2nc(C(=O)NN)cs2)c(=O)n(Cc2ccccc2)c1=O	none (no result: APP 5UTR inh, L major viab, MT stabilize HCS)
COc1cc(/C=C(/C#N)c2nc3ccccc3[nH]2)ccc1OCC(=O)Nc1ccccc1C(C)C	none
COc1cc(-c2onc3ccc(Br)cc23)cc(OC)c1OC	Ba/F3 V617F tox 69, APP 5UTR inh 73, BaF3 parental 79, MT stabilize HCS 7.7
CN(C)c1ccc(N/C=C/C(=O)c2ccccc2)cc1	L major viab 100
O=C(NNc1cccc(Cl)c1)c1cccnc1Cl	L major viab 88
CC(C)NCCCCOc1ccc(Br)cc1Cl	L major viab 99.4
COc1ccc(NC(=O)c2ccco2)cc1NC(=O)c1ccco1	none
CC1=C(C(=O)Nc2ccccc2F)C(c2ccsc2)C2=C(CC(C)(C)CC2=O)N1 (centres undefined)	MT stabilize HCS 15
CCOC(=O)c1ccc(Oc2nc(OC)nc(N(C)C)n2)cc1	none
CCn1c(NC(=O)c2ccc(C)cc2)c2ccccc2nc1=O	L major viab 76.9
COc1cc(CN2CCN(Cc3ccc(SC)cc3)CC2)cc(OC)c1O	L major viab 88
Cc1ccc(NS(=O)(=O)c2ccc(NC(=O)CN(c3cc([N+](=O)[O-])ccc3C)S(C)(=O)=O)cc2)c(C)c1	none
CN(Cc1ccc(F)cc1)C(=O)c1cccc(OC2CCN(C3CCCC3)CC2)c1	L major viab 92.9
CCc1ccc(-c2cc(C(F)(F)F)n3nc(C(=O)Nc4c(C)nn(Cc5ccc(F)cc5)c4C)cc3n2)s1	L major viab 64.2
COc1ccc(/C=C(\C#N)C(=O)OCC(=O)Nc2ccc(C(C)(C)C)cc2)cc1	none
CN1/C(=C\C(=O)COC(=O)c2ccccc2O)C(C)(C)c2ccccc21	none (no result: APP 5UTR inh, L major viab, MT stabilize HCS)
CC/C(=N\NC(=O)c1ccc2c(c1)OCO2)C12CC3CC(CC(C3)C1)C2	L major viab 99
CC1CCN(C(=O)c2scc3c2OCCO3)CC1	none
CCOC(=O)c1ccc(Oc2nc(NC)nc(Nc3ccccc3)n2)cc1	L major viab 97.2
COC(=O)c1cc2ccsc2n1CC(=O)Nc1cc(Cl)ccc1OC	MT stabilize HCS 30 (no result: bCat nuc transl)
COc1ccc(CCNC(=O)CSCc2ccc(Cl)cc2)cc1OC	none
Cc1nn(C)c(C(=O)N2CCOCC2)c1Cl	none
SC(COCc1ccccc1)CN1CCN(Cc2ccc3c(c2)OCO3)CC1 (centres undefined)	L major viab 58
COc1ccc(-c2cc(C(F)(F)F)n3ncc(C(=O)N4CCCCC4c4cccnc4)c3n2)cc1 (centres undefined)	L major viab 98.5
CCN(CC)S(=O)(=O)c1ccc(Cl)c(NC(=O)COC(=O)c2cccn2C)c1	MT stabilize HCS 18
CN(C)CCNC(=O)/C(=C/c1ccc(-c2ccc(Cl)cc2Cl)o1)NC(=O)c1ccccc1	L major viab 100.5
CSc1cc(-c2ccccc2)n(Cc2ccccc2Cl)c(=O)c1C#N	MT stabilize HCS 43 (no result: bCat nuc transl)
N#Cc1ccc(C(=O)Nc2cc(S(=O)(=O)N3CCCC3)ccc2OCC(F)(F)F)cc1	L major viab 58.5
C=CCOC(=O)C1=C[C@H](c2cn(C(C)=O)c3ccccc23)[C@@H](CCCO)[C@H](OCC)O1	none
Cc1nccc2[nH]c(=O)c(C(=O)NC(C)CCc3ccccc3)cc12 (centres undefined)	none
Cc1ccc(S(=O)(=O)Cn2nnnc2C(C(C)C)N2CCN(c3nc4ccccc4s3)CC2)cc1 (centres undefined)	L major viab 99
O=C(Oc1ccc2ccccc2c1)c1ccco1	none
O=C1C2C3C=CC(CC3)C2C(=O)N1c1ccccc1[N+](=O)[O-] (centres undefined)	none
CCCCn1c(SCC(=O)NCc2cccs2)nc2c1c(=O)n(C)c(=O)n2C	none
COCc1cc(C)[nH]c(=O)c1C(=O)NC12CC3CC(CC(C3)C1)C2	none
Cc1cc2ccccc2n2c(SCC(=O)Nc3ccc(S(=O)(=O)N4CCCCC4)cc3)nnc12	none
CC(NC(=O)C(c1ccccc1)c1ccccc1)C(=O)O (centres undefined)	none
CC1=C(Sc2nc3ccccc3[nH]2)C(=O)NC(C)(C)C1	APP 5UTR inh 48
C/C(CC(=O)Nc1cccc(C(F)(F)F)c1)=N\NC(=O)C1CCCCC1	none
O=C(N/N=C/c1ccc(OC(F)F)cc1OC(F)F)c1ccc(Br)cc1	none
CCOC(=O)Cc1ccc(NC(=O)c2ccccc2Br)cc1	none
CCc1ccc(-c2cc(C(=O)N3N=C(C(F)F)CC3(O)C(F)F)c3ccccc3n2)cc1 (centres undefined)	L major viab 71
O=C(CSc1ncnc2c1cnn2CCc1ccccc1)Nc1cccc(C(F)(F)F)c1	none
CC(C)C(=O)NC(c1ccco1)c1ccc2cccnc2c1O (centres undefined)	Ba/F3 V617F tox 51, APP 5UTR inh 84, L major viab 100, BaF3 parental 60
CC(=O)N1CCCN(Cc2cn(-c3ccc(C)cc3)nc2-c2cccc(C)c2)CC1	BaF3 parental 40.6
C=CCc1c(C)nc(-c2ccccc2)nc1N/N=C/c1ccncc1	L major viab 68
CC(COc1cccc2ccccc12)CN1CCN(C)CC1 (centres undefined)	L major viab 83
O=C(NCc1ccccc1)N1CCOCC1	none (no result: APP 5UTR inh, L major viab, MT stabilize HCS)
O=[N+]([O-])c1ccc(Oc2c(F)c(F)nc(N3CCCC3)c2F)cc1	APP 5UTR inh 83
COc1cc(-c2nc(-c3ccc4c(c3)-c3ccccc3S4(=O)=O)c(-c3ccccc3)[nH]2)cc(OC)c1O	L major viab 91 (no result: bCat nuc transl)
COc1ccc(-c2cc3nc4c(c(N5CCC6(CC5)OCCO6)n3n2)CCC4)cc1	none

High-throughput results as filed in PubChem.
